Screening results (PubChem BioAssay)
Hits are enriched below; roughly 4.7% of the tested compounds scored in any of these assays.
Jurkat NFkB inh: inhibitors of the PMA/ionomycin-induced NF-kB reporter in Jurkat cells | PMA/ionomycin-induced NF-kB luciferase reporter, luminescence | inhibition, % at 4 µM | 330,000 compounds, 0.53% hits | AID 435003; in the data active means inhibition above about 50%
IMP-1 inh: blocks Pseudomonas aeruginosa IMP-1 metallo-beta-lactamase; inhibition, % at 5.6 µM; purified IMP-1, nitrocefin hydrolysis, epi-absorbance fluorescence; AID 1556; 290,000 compounds, 0.45% hits;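 active means inhibition above the mean plus 3 SD of all compounds in the same screening run, cut at about 4.5% in these data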;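 further: 0% = IMP-1 with DMSO and 100% = DMSO wells lacking enzyme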
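System – purified recombinant IMP-1 beta-lactamase · Input – IMP-1 dispensed at 0.2 nM · Timing – 15 min preincubation plus 25 min reaction at 25 °C · Signal – Epi-absorbance fluorescence, 480 nm excitation, 530 nm emission · Measure – percent IMP-1 inhibition derived from blank-referenced optical density · Controls – Enzyme-plus-DMSO low control, enzyme-free DMSO high control · Replication – singlicate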
aSyn 5UTR inh: MLPCN primary screen, SNCA 5' untranslated region | alpha-synuclein 5'UTR reporter, inhibitor activity | inhibition, % (tested at 7.5 µM) | 300,000 compounds, 0.82% hits | AID 1813; in the data active means inhibition above about 60%; inconclusive means no clear call, values can overlap the other calls;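 further: H4 neuroglioblastoma cells stably carrying SNCA 5'UTR luciferase fusion; 0% = DMSO wells and 100% = positive control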
697 NFkB inh: lowers PMA/ionomycin-induced NF-kB signal in 697 B cells. 697 B-cell NF-kB luciferase reporter, 16 h. inhibition, % at 4 µM. 330,000 compounds, 0.33% hits. AID 435022; in the data active means inhibition above about 35%
VIM-2 inhibitor: inhibitors of Pseudomonas aeruginosa VIM-2 metallo-beta-lactamase | purified VIM-2, nitrocefin hydrolysis, epi-absorbance fluorescence | inhibition, % at 5.6 µM | 290,000 compounds, 0.89% hits;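 active means inhibition above the mean of all tested compounds plus 3 SD, cutoff set per screening run, cut at about 7.5% in these data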;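 further: red hydrolysis product quenches plate fluorescence so inhibitors raise well fluorescence; 0% = enzyme with DMSO and 100% = DMSO without enzyme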
Mdm2-MdmX inh: disrupts the human Mdm2-MdmX interaction. SaOS-2 split-luciferase Mdm2/MdmX complementation, luminescence. inhibition, % at 8 µM. 330,000 compounds, 3% hits. O15151+Q00987;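 active means inhibition of at least 50% at 8 µM in the primary screen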
Mdm2 MdmX conf: confirmation of human Mdm2/MdmX interaction inhibitors | AID 489028 | inhibition, % at 8 µM | 10,000 compounds, 55% hits | shares compounds with Mdm2-MdmX inh | Mdm2-MdmX binding, luminescent assay; in the data active means inhibition above about 40%
FLuc counter: inhibits full-length luciferase, flagging false Mdm2/MdmX hits. inhibition, % at 8 µM. shares compounds with Mdm2-MdmX inh. AID 504607. 6,200 compounds, 77% hits. SaOS-2 full-length luciferase counterscreen, luminescence;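 active means mean inhibition at 8 µM reaching about 37%, which flags the compound as non-specific, limit read from the data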;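 further: p53-null SaOS-2 cells with luciferase driven by a doxycycline-inducible promoter; compound on cells about two nights before reading with doxycycline added after day one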
An asterisk follows results filed as active.

How did COc1cc(/C=C(/C#N)C(=O)NCCc2c[nH]c3ccccc23)ccc1OCc1ccccc1F do in these assays?
Jurkat NFkB inh: -19.3; IMP-1 inh: -1.5; aSyn 5UTR inh: -37.7; 697 NFkB inh: 9.0; VIM-2 inhibitor: 0.0; Mdm2-MdmX inh: 62.8*; Mdm2 MdmX conf: 7.2

Results for CCC(C)C(NC(N)=O)C(=O)Nc1ccc(OCc2ccccc2)cc1 (configuration not stated) ?
Jurkat NFkB inh: -6.3; IMP-1 inh: -1.9; aSyn 5UTR inh: -19.6; 697 NFkB inh: 14.3; VIM-2 inhibitor: -1.9; Mdm2-MdmX inh: -4.4

How did CC(C)c1nc(SCC(=O)Nc2ccc(N3CCOCC3)cc2)c2ccccc2n1 do in these assays?
Jurkat NFkB inh: 0.8; IMP-1 inh: -2.7; aSyn 5UTR inh: -33.1; 697 NFkB inh: -19.0; VIM-2 inhibitor: -4.8; Mdm2-MdmX inh: 53.0*; Mdm2 MdmX conf: 12.8

How did O=S1(=O)C=C(SCc2ccc(F)cc2)Nc2ccccc21 do in these assays?
Jurkat NFkB inh: -2.8; IMP-1 inh: -0.7; aSyn 5UTR inh: -4.8; 697 NFkB inh: 12.7; VIM-2 inhibitor: 0.2; Mdm2-MdmX inh: 9.4

What do the screens show for `COCc1ccc(O)c2ncccc12`?
Jurkat NFkB inh: 25.1; IMP-1 inh: -1.5; aSyn 5UTR inh: 23.2; 697 NFkB inh: 4.5; VIM-2 inhibitor: -7.2; Mdm2-MdmX inh: 59.8*; Mdm2 MdmX conf: 36.5; FLuc counter: 58.9*

Results for O=C(Nc1ncnc2c1C(c1ccccc1)c1c(ccc3ccccc13)O2)c1ccccc1 (configuration not stated) ?
Jurkat NFkB inh: 31.7; 697 NFkB inh: 2.6; Mdm2-MdmX inh: 64.9*; Mdm2 MdmX conf: 52.0*; FLuc counter: 45.4*

How did Cc1ccc(OCc2nc(-c3ccc(-n4cccc4)cc3)no2)cc1C do in these assays?
Jurkat NFkB inh: -11.9; IMP-1 inh: -0.6; aSyn 5UTR inh: -2.4; 697 NFkB inh: -23.8; VIM-2 inhibitor: 0.9; Mdm2-MdmX inh: -7.0

Results for Cc1ccc(N2C(=O)c3cccc4c(N5CCN(C)CC5)ccc(c34)C2=O)c2cccnc12 ?
Jurkat NFkB inh: 32.6; IMP-1 inh: 3.9; aSyn 5UTR inh: -22.6; 697 NFkB inh: -17.2; VIM-2 inhibitor: 3.7; Mdm2-MdmX inh: 66.0*; Mdm2 MdmX conf: 65.0*; FLuc counter: 56.5*

Results for CC1CCN(C(=O)CNC(=O)CNC(=O)Cc2ccccc2)CC1 ?
Jurkat NFkB inh: -2.2; IMP-1 inh: -2.4; aSyn 5UTR inh: 9.9; 697 NFkB inh: 8.6; VIM-2 inhibitor: -1.6; Mdm2-MdmX inh: -4.7

What do the screens show for `Cc1ccnc(N2C(=O)c3cccc4c([N+](=O)[O-])ccc(c34)C2=O)c1`?
Jurkat NFkB inh: 6.8; IMP-1 inh: 1.1; aSyn 5UTR inh: -0.6; 697 NFkB inh: 10.6; VIM-2 inhibitor: -1.7; Mdm2-MdmX inh: 100.3*; Mdm2 MdmX conf: 6.0

Results for COc1ccc(NC(=O)c2ccc(=O)[nH]c2)cc1S(=O)(=O)N1CCOCC1 ?
Jurkat NFkB inh: 11.2; 697 NFkB inh: 12.0; Mdm2-MdmX inh: 16.4

What do the screens show for `Cc1cc(C(=O)OCC(=O)Nc2cccnc2Cl)c2ccccc2n1`?
Jurkat NFkB inh: -5.3; IMP-1 inh: -2.1; aSyn 5UTR inh: -10.8; 697 NFkB inh: 1.6; VIM-2 inhibitor: -1.1; Mdm2-MdmX inh: 10.5

How did C=CCc1cccc(/C=N/NC(=O)c2ccc3nc[nH]c3c2)c1O do in these assays?
Jurkat NFkB inh: 16.1; IMP-1 inh: -3.4; aSyn 5UTR inh: 43.3; 697 NFkB inh: -29.3; VIM-2 inhibitor: -8.3; Mdm2-MdmX inh: 67.4*; Mdm2 MdmX conf: 51.5*; FLuc counter: 26.2

How did N#Cc1cc([N+](=O)[O-])ccc1Oc1cccc(/C=N/NC(=O)c2cccc(Cl)c2)c1 do in these assays?
Jurkat NFkB inh: 14.7; IMP-1 inh: -2.4; aSyn 5UTR inh: -3.0; 697 NFkB inh: -8.8; VIM-2 inhibitor: -1.9; Mdm2-MdmX inh: 61.9*; Mdm2 MdmX conf: 22.4

Results for CCOC(=O)COc1nc(OC)nc(N2CCOCC2)n1 ?
Jurkat NFkB inh: 3.6; IMP-1 inh: -3.4; aSyn 5UTR inh: 20.7; 697 NFkB inh: -1.5; VIM-2 inhibitor: -1.0; Mdm2-MdmX inh: -33.2

Results for CCCCn1c(=N)n(CC(=O)c2ccc([N+](=O)[O-])cc2)c2ccccc21 ?
Jurkat NFkB inh: -19.1; IMP-1 inh: -4.2; aSyn 5UTR inh: 9.5; 697 NFkB inh: 21.5; VIM-2 inhibitor: -1.7; Mdm2-MdmX inh: 54.9*; Mdm2 MdmX conf: 15.5

Results for CCOc1ccc(N2C(=O)CC(SCCN)C2=O)cc1 (configuration not stated) ?
Jurkat NFkB inh: -69.7; IMP-1 inh: -4.7; aSyn 5UTR inh: -29.9; 697 NFkB inh: -52.4; VIM-2 inhibitor: -4.7; Mdm2-MdmX inh: -21.5

Results for Oc1ccc(CNc2ccc(F)cc2)c2cccnc12 ?
Jurkat NFkB inh: 13.6; IMP-1 inh: -3.8; aSyn 5UTR inh: 75.6*; 697 NFkB inh: -67.3; VIM-2 inhibitor: -2.1; Mdm2-MdmX inh: 85.5*; Mdm2 MdmX conf: 80.2*; FLuc counter: 36.0

Results for CCOc1ccc(NS(=O)(=O)c2ccc(-c3cnc(C4CC4)o3)cc2)cc1 ?
Jurkat NFkB inh: 25.7; IMP-1 inh: -0.6; aSyn 5UTR inh: -3.4; 697 NFkB inh: -21.8; VIM-2 inhibitor: -0.8; Mdm2-MdmX inh: 57.1*; Mdm2 MdmX conf: 56.7*; FLuc counter: 51.5*

What do the screens show for `CCOc1ccc(NC(=O)C(CC(=O)O)Cc2ccccc2)cc1` (configuration not stated)?
Jurkat NFkB inh: 0.0; IMP-1 inh: -2.5; aSyn 5UTR inh: 29.7; 697 NFkB inh: -2.9; VIM-2 inhibitor: -0.9; Mdm2-MdmX inh: -3.4

How did CCOC(=O)[C@@H]1[C@H]2COc3ccc(Br)cc3[C@H]2N2C(=O)N(c3ccc(C(F)(F)F)cc3)C(=O)[C@]12C do in these assays?
Jurkat NFkB inh: 7.3; 697 NFkB inh: 2.3; Mdm2-MdmX inh: 11.1

What do the screens show for `Cc1cc(N2CCCC2)nc2ccc(NC(=S)NCCCN3CCC(C)CC3)cc12`?
Jurkat NFkB inh: 17.4; IMP-1 inh: -2.0; aSyn 5UTR inh: -27.0; 697 NFkB inh: -8.3; VIM-2 inhibitor: 0.0; Mdm2-MdmX inh: 100.3*; Mdm2 MdmX conf: 39.0; FLuc counter: 48.8*

Results for Cc1ccc([C@@H]2CC=C(C(=O)O)[C@H](c3cccc(F)c3)N2S(=O)(=O)c2ccccc2C)cc1 ?
Jurkat NFkB inh: 5.8; 697 NFkB inh: -5.3; Mdm2-MdmX inh: 19.0

What do the screens show for `COc1cccc(/C=C/c2ccc3cccc(O)c3n2)c1OC`?
Jurkat NFkB inh: -46.3; IMP-1 inh: 0.5; aSyn 5UTR inh: -73.5; 697 NFkB inh: -153.0; VIM-2 inhibitor: -0.6; Mdm2-MdmX inh: 70.1*; Mdm2 MdmX conf: -95.2

How did O=C(c1ccc(S(=O)(=O)c2cccc(Cl)c2)c([N+](=O)[O-])c1)N1CCN(c2ccccn2)CC1 do in these assays?
Jurkat NFkB inh: 30.3; IMP-1 inh: -1.1; aSyn 5UTR inh: -61.8; 697 NFkB inh: -8.5; VIM-2 inhibitor: -1.2; Mdm2-MdmX inh: 73.5*; Mdm2 MdmX conf: 67.8*; FLuc counter: 58.1*
